Experimental data: ChEMBL document CHEMBL1137764, “Design, synthesis, antibacterial activity and physicochemical parameters of novel N-4-piperazinyl derivatives of norfloxacin” (Bioorg Med Chem, 2009)
Converted amounts (≈) assume the structure as drawn.

How the values were obtained:
Pseudomonas aeruginosa [1] = experiment: Antimicrobial activity against Pseudomonas aeruginosa at 4 ug/ml after 24 hrs by agar diffusion technique; assay type: functional; settings: read-out: DIZ
In short: (§1)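 Strains came from a university microbiology department. Inocula were 10⁶ CFU/mL. Mueller-Hinton agar was seeded with culture, poured 3–4 mm thick, and 10 mm cups were bored. Compounds were dissolved in DMF (10 mg/mL stock), diluted, and the solution was placed in the cups. Plates were incubated at 37 °C overnight. Inhibition zone diameter (mm) was read at 24 h.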

Pseudomonas aeruginosa [2] = experiment: Antimicrobial activity against Pseudomonas aeruginosa at 16 ug/ml after 24 hrs by agar diffusion technique; assay type: functional; settings: read-out: DIZ; in short: as §1
Pseudomonas aeruginosa [3] = experiment: Antimicrobial activity against Pseudomonas aeruginosa at 64 ug/ml after 24 hrs by agar diffusion technique; assay type: functional; settings: read-out: DIZ; in short: as §1
Pseudomonas aeruginosa [4] = experiment: Antimicrobial activity against Pseudomonas aeruginosa at 128 ug/ml after 24 hrs by agar diffusion technique; assay type: functional; settings: read-out: DIZ; in short: as §1
Pseudomonas aeruginosa [5] = experiment: Antimicrobial activity against Pseudomonas aeruginosa at 512 ug/ml after 24 hrs by agar diffusion technique; assay type: functional; settings: read-out: DIZ; in short: as §1
Escherichia coli [6] = experiment: Antimicrobial activity against Escherichia coli at 4 ug/ml after 24 hrs by agar diffusion technique; assay type: functional; settings: read-out: DIZ; in short: as §1
Escherichia coli [7] = experiment: Antimicrobial activity against Escherichia coli at 16 ug/ml after 24 hrs by agar diffusion technique; assay type: functional; settings: read-out: DIZ; in short: as §1
Escherichia coli [8] = experiment: Antimicrobial activity against Escherichia coli at 64 ug/ml after 24 hrs by agar diffusion technique; assay type: functional; settings: read-out: DIZ; in short: as §1
Escherichia coli [9] = experiment: Antimicrobial activity against Escherichia coli at 128 ug/ml after 24 hrs by agar diffusion technique; assay type: functional; settings: read-out: DIZ; in short: as §1
Escherichia coli [10] = experiment: Antimicrobial activity against Escherichia coli at 512 ug/ml after 24 hrs by agar diffusion technique; assay type: functional; settings: read-out: DIZ; in short: as §1
Klebsiella pneumoniae [11] = experiment: Antimicrobial activity against Klebsiella pneumoniae at 4 ug/ml after 24 hrs by agar diffusion technique; assay type: functional; settings: read-out: DIZ; in short: as §1
Klebsiella pneumoniae [12] = experiment: Antimicrobial activity against Klebsiella pneumoniae at 16 ug/ml after 24 hrs by agar diffusion technique; assay type: functional; settings: read-out: DIZ; in short: as §1
Klebsiella pneumoniae [13] = experiment: Antimicrobial activity against Klebsiella pneumoniae at 64 ug/ml after 24 hrs by agar diffusion technique; assay type: functional; settings: read-out: DIZ; in short: as §1
Klebsiella pneumoniae [14] = experiment: Antimicrobial activity against Klebsiella pneumoniae at 128 ug/ml after 24 hrs by agar diffusion technique; assay type: functional; settings: read-out: DIZ; in short: as §1
Klebsiella pneumoniae [15] = experiment: Antimicrobial activity against Klebsiella pneumoniae at 512 ug/ml after 24 hrs by agar diffusion technique; assay type: functional; settings: read-out: DIZ; in short: as §1
Staphylococcus aureus [16] = experiment: Antimicrobial activity against Staphylococcus aureus at 4 ug/ml after 24 hrs by agar diffusion technique; assay type: functional; settings: read-out: DIZ; in short: as §1
Staphylococcus aureus [17] = experiment: Antimicrobial activity against Staphylococcus aureus at 16 ug/ml after 24 hrs by agar diffusion technique; assay type: functional; settings: read-out: DIZ; in short: as §1
Staphylococcus aureus [18] = experiment: Antimicrobial activity against Staphylococcus aureus at 64 ug/ml after 24 hrs by agar diffusion technique; assay type: functional; settings: read-out: DIZ; in short: as §1
Staphylococcus aureus [19] = experiment: Antimicrobial activity against Staphylococcus aureus at 128 ug/ml after 24 hrs by agar diffusion technique; assay type: functional; settings: read-out: DIZ; in short: as §1
Staphylococcus aureus [20] = experiment: Antimicrobial activity against Staphylococcus aureus at 512 ug/ml after 24 hrs by agar diffusion technique; assay type: functional; settings: read-out: DIZ; in short: as §1
Pseudomonas aeruginosa [21] = experiment: Antimicrobial activity against Pseudomonas aeruginosa after 24 hrs by agar diffusion technique; assay type: functional; settings: for MIC: Pseudomonas aeruginosa, 24 h
In short: (§2)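 Agar cup diffusion on Mueller-Hinton agar seeded from 10⁶ CFU/mL suspensions, with 10 mm cups in a 3–4 mm layer. Compounds were in DMF (10 mg/mL stock) at several concentrations. Plates were incubated at 37 °C and zones measured after 24 h. MIC was taken as the intercept of the plot of log concentration against inhibition zone diameter.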

Escherichia coli [22] = experiment: Antimicrobial activity against Escherichia coli after 24 hrs by agar diffusion technique; assay type: functional; settings: for MIC: Escherichia coli, 24 h; in short: as §2
Klebsiella pneumoniae [23] = experiment: Antimicrobial activity against Klebsiella pneumoniae after 24 hrs by agar diffusion technique; assay type: functional; settings: for MIC: Klebsiella pneumoniae, 24 h; in short: as §2
Staphylococcus aureus [24] = experiment: Antimicrobial activity against Staphylococcus aureus after 24 hrs by agar diffusion technique; assay type: functional; settings: for MIC: Staphylococcus aureus, 24 h; in short: as §2
[25] = Octanol-phosphate buffer partition coefficient, log D at pH 7.4 by spectrophotometry; assay type: physicochemical
In short: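 Shake-flask method. A 0.2 mg/mL stock was diluted into pH 7.4 phosphate buffer and mixed with an equal volume of n-octanol, phases mutually presaturated and protected from light. Samples were vortexed 3 min, then shaken 5 h at 25 °C. Both phases were assayed by UV at 270–280 nm. D is the molar concentration ratio, octanol to aqueous.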

| SMILES | zone of inhibition at 4 µg/mL (Pseudomonas aeruginosa [1]) | zone of inhibition at 16 µg/mL (Pseudomonas aeruginosa [2]) | zone of inhibition at 64 µg/mL (Pseudomonas aeruginosa [3]) | zone of inhibition at 128 µg/mL (Pseudomonas aeruginosa [4]) | zone of inhibition at 512 µg/mL (Pseudomonas aeruginosa [5]) | zone of inhibition at 4 µg/mL (Escherichia coli [6]) | zone of inhibition at 16 µg/mL (Escherichia coli [7]) | zone of inhibition at 64 µg/mL (Escherichia coli [8]) | zone of inhibition at 128 µg/mL (Escherichia coli [9]) | zone of inhibition at 512 µg/mL (Escherichia coli [10]) | zone of inhibition at 4 µg/mL (Klebsiella pneumoniae [11]) | zone of inhibition at 16 µg/mL (Klebsiella pneumoniae [12]) | zone of inhibition at 64 µg/mL (Klebsiella pneumoniae [13]) | zone of inhibition at 128 µg/mL (Klebsiella pneumoniae [14]) | zone of inhibition at 512 µg/mL (Klebsiella pneumoniae [15]) | zone of inhibition at 4 µg/mL (Staphylococcus aureus [16]) | zone of inhibition at 16 µg/mL (Staphylococcus aureus [17]) | zone of inhibition at 64 µg/mL (Staphylococcus aureus [18]) | zone of inhibition at 128 µg/mL (Staphylococcus aureus [19]) | zone of inhibition at 512 µg/mL (Staphylococcus aureus [20]) | further results |
| --- | --- | --- | --- | --- | --- | --- | --- | --- | --- | --- | --- | --- | --- | --- | --- | --- | --- | --- | --- | --- | --- |
| CCn1cc(C(=O)O)c(=O)c2cc(F)c(N3CC[N+](CCO)(CCO)CC3)cc21.[Br-] | 0 mm | 0 mm | 0 mm | 0 mm | 0 mm | 0 mm | 4 mm | 7 mm | 9 mm | 12 mm | 0 mm | 0 mm | 4 mm | 5 mm | 11 mm | 0 mm | 0 mm | 0 mm | 0 mm | 14 mm | logMIC (Pseudomonas aeruginosa [21]): 2.71; MIC (Pseudomonas aeruginosa [21]): > 512 µg/mL; logMIC (Escherichia coli [22]): 0.6; MIC (Escherichia coli [22]): 4 µg/mL; logMIC (Klebsiella pneumoniae [23]): 1; MIC (Klebsiella pneumoniae [23]): 10 µg/mL; logMIC (Staphylococcus aureus [24]): 2.11; MIC (Staphylococcus aureus [24]): 128 µg/mL; logD [25]: 0.158 |
| CCn1cc(C(=O)O)c(=O)c2cc(F)c(N3CCN(Cn4cnc5ccccc54)CC3)cc21 | 0 mm | 0 mm | 0 mm | 0 mm | 15 mm | 0 mm | 3 mm | 6 mm | 7 mm | 10 mm | 0 mm | 0 mm | 3 mm | 8 mm | 20 mm | 0 mm | 0 mm | 0 mm | 0 mm | 3 mm | logMIC (Pseudomonas aeruginosa [21]): 2.11; MIC (Pseudomonas aeruginosa [21]): 128 µg/mL (≈ 285 µM); logMIC (Escherichia coli [22]): 0.6; MIC (Escherichia coli [22]): 4 µg/mL (≈ 8.9 µM); logMIC (Klebsiella pneumoniae [23]): 1.15; MIC (Klebsiella pneumoniae [23]): 14 µg/mL (≈ 31.1 µM); logMIC (Staphylococcus aureus [24]): 2.11; MIC (Staphylococcus aureus [24]): 128 µg/mL (≈ 285 µM); logD [25]: -0.043 |
